Results from ChEMBL document CHEMBL4393678, “Novel Tetrahydroquinazolinamines as Selective Histamine 3 Receptor Antagonists for the Treatment of Obesity” (J Med Chem, 2019).
pEC50, pIC50, pKi: −log10 of the molar value. Active and inactive are the calls of the source. The rule behind the calls is not given here.

Key:
Histamine H2 receptor [1] = molecular target: T1, Histamine H2 receptor (Homo sapiens, UniProt P25021); assay: Agonist activity at recombinant human Gs-coupled H2 receptor expressed in HEK293T cells assessed as inhibition of forskolin-stimulated cAMP accumulation at 10 uM preincubated for 10 to 15 followed by forskolin-stimulation by Glo-sensor assay relative to control; type: functional, cell-based; parameters: scale not given: the % may be the effect or the level left
In short: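 HEK293T cells were transiently co-transfected with GloSensor-22F cAMP plasmid and human H2R plasmid, then held 15–18 h at 37 °C in 5% CO2. Cells were loaded with sodium luciferin (1 mg/ml) for 90 min. Agonist mode used 10 µM compound, with luminescence read directly after 10–15 min. Screening was in triplicate, scored as ≥50% change versus control.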

Histamine H2 receptor [2] = molecular target: T1, Histamine H2 receptor; assay: Agonist activity at recombinant human Gs-coupled H2 receptor expressed in HEK293T cells assessed as inhibition of forskolin-stimulated cAMP accumulation preincubated for 10 to 15 followed by forskolin-stimulation by Glo-sensor assay; type: functional, cell-based; settings: for pEC50: read-out: EC50
Histamine H3 receptor [3] = molecular target: T2, Histamine H3 receptor (Homo sapiens, UniProt Q9Y5N1); assay: (§1) Antagonist activity at recombinant human Gi-coupled H3 receptor expressed in HEK293T cells assessed as reduction in histamine-induced inhibition of forskolin-stimulated cAMP accumulation preincubated for 10 to 15 followed by histamine addition for 10 mins and subsequent forskolin-stimulation by Glo-sensor assay; type: functional, cell-based
[4] = molecular target: Histamine H4 receptor (Homo sapiens) (UniProt Q9H3N8); assay: Agonist activity at recombinant human Gi-coupled H4 receptor expressed in HEK293T cells assessed as inhibition of forskolin-stimulated cAMP accumulation at 10 uM preincubated for 10 to 15 followed by forskolin-stimulation by Glo-sensor assay; type: functional, cell-based
[5] = molecular target: Histamine H4 receptor (Homo sapiens) (UniProt Q9H3N8); assay: as §1, with “H4” for “H3”, “accumulation at 10 uM” for “accumulation”; type: functional, cell-based
[6] = molecular target: Histamine H1 receptor (Homo sapiens) (UniProt P35367); assay: Agonist activity at H1R (unknown origin) expressed in HEK293 cells harboring luc2P/NFAT-RE plasmid at 10 uM after 6 to 8 hrs by luciferase reporter gene assay; type: cell-based
In short: (§2)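 NFAT-RE luciferase assay in HEK293T cells transiently co-transfected with luc2P/NFAT-RE plasmid and receptor plasmid. Cells plated in DMEM and incubated overnight at 37 °C, 5% CO₂. Compounds and reference ligands applied for 6-8 h. Luciferase read after adding Bright-Glo substrate (1 mg/ml final).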

[7] = molecular target: Histamine H1 receptor (Homo sapiens) (UniProt P35367); assay: Antagonist activity at H1R (unknown origin) expressed in HEK293 cells harboring luc2P/NFAT-RE plasmid at 10 uM after 6 to 8 hrs by luciferase reporter gene assay; type: cell-based; in short: as §2
Histamine H3 receptor [8] = molecular target: T2, Histamine H3 receptor; assay: Displacement of [3H]N-alpha-methylhistamine from recombinant human H3 receptor expressed in HEK293T cells measured after 90 mins by liquid scintillation counting method; type: cell-based
[9] = Drug level in C57BL/6J mouse serum assessed as metabolite formation treated with 4-(4-Methoxyphenyl)-8-methyl-5,6,7,8-tetrahydroquinazolin-2-amine at 20 mg/kg, po by LC-MS/MS analysis; type: ADME, organism-based; settings: in vivo
In short: (§3)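 After a single 20 mg/kg oral dose in fasted male C57BL/6J mice (n=5 per time point), the demethylated metabolite was measured by LC-MS/MS (m/z 256.1→240.1) in serum and brain homogenate up to 24 h. Metabolite/parent AUC ratio was derived.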

[10] = Drug level in C57BL/6J mouse brain assessed as metabolite formation treated with 4-(4-Methoxyphenyl)-8-methyl-5,6,7,8-tetrahydroquinazolin-2-amine at 20 mg/kg, po by LC-MS/MS analysis; type: ADME, organism-based; settings: in vivo; in short: as §3
Mus musculus [11] = assay: Anorexic effect in high fat diet-induced obese C57BL/6J mouse model assessed as reduction in cumulative food intake at 10 mg/kg, po pretreated for 30 mins followed by food addition measured after 4 hrs relative to control; type: functional; parameters: scale not given: the % may be the effect or the level left
In short: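 Male C57BL/6J mice on high-fat diet, starved 12 h (8 am–8 pm) with water available, housed singly. Oral dose in 5% gum acacia in normal saline, vehicle group alongside. Food given 30 min after dosing, and cumulative intake measured over the 4 h night phase (9 pm–1 am). One-way ANOVA with Newman-Keuls test.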

Mus musculus [12] = assay: Anti-obesity activity in high fat diet-induced obese C57BL/6J mouse model assessed as reduction in body weight at 10 mg/kg, po; type: functional, organism-based; settings: TDE = time-dependent effect
In short: (§4)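 Male C57BL/6J mice (6–8 weeks, 22–25 g) on high-fat diet, with a normal-chow group included. Daily chronic oral dosing against vehicle for six weeks. Percent body weight change followed over the treatment days, and net body weight change taken at six weeks. n=5-6 per group. Two-way ANOVA, or one-way ANOVA with Newman-Keuls test.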

Mus musculus [13] = assay: Anti-obesity activity in high fat diet-induced obese C57BL/6J mouse model assessed as change in body weight at 10 mg/kg, po measured after 6 weeks (reference value: 3.86 +/- 0.99 g); type: functional; in short: as §4
Mus musculus [14] = assay: Anti-obesity activity in high fat diet-induced obese C57BL/6J mouse model assessed as reduction in body fat mass at 10 mg/kg, po measured after 6 weeks relative to control by NMR-based magnetic resonance imaging analysis; type: functional; parameters: scale not given: the % may be the effect or the level left
In short: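 Male C57BL/6J mice on high-fat diet dosed orally for six weeks against a vehicle-treated high-fat diet group and a chow group. Body composition (fat mass, lean mass, % body fat) measured by EchoMRI live scanning. n=5-6. One-way ANOVA with Newman-Keuls test.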

Mus musculus [15] = assay: Anorexic effect in 12 hrs fasted db/db-induced obese C57BL/6J mouse model assessed as reduction in cumulative food intake at 20 mg/kg, ip pretreated for 30 mins followed by food addition measured after 4 hrs; type: functional, organism-based
[16] = molecular target: T3, Cholecystokinin receptor type A (Homo sapiens, UniProt P32238); assay: Displacement of [I125]bolton hunter-CCK-8S from recombinant human CCK1 receptor expressed in stable CHO cells measured after 1 to 2 hrs by microscintillation counting method; type: cell-based
T3 sequence (P32238 whole entry): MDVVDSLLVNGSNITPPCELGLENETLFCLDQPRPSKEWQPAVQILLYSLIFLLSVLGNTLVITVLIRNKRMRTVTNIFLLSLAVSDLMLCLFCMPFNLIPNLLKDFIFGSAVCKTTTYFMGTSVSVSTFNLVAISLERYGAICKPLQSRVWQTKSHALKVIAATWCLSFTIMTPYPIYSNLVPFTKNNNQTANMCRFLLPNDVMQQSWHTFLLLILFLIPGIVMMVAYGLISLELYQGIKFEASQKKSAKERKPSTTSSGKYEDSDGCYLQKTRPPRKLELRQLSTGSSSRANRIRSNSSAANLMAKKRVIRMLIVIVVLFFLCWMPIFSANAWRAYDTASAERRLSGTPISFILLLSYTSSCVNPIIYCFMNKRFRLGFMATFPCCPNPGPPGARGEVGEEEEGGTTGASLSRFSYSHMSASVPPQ

Histamine H4 receptor (Homo sapiens), sequence (Q9H3N8 whole entry): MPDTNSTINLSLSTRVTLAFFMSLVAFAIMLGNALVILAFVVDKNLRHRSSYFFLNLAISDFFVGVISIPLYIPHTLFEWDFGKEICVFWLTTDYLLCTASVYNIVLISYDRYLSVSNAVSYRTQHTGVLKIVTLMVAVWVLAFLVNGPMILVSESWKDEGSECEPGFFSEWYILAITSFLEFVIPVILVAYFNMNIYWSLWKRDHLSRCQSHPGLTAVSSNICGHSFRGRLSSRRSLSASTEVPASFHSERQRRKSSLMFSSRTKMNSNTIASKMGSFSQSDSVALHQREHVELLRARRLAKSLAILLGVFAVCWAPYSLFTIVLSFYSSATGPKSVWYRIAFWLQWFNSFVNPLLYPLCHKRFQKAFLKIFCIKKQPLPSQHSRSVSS
Histamine H1 receptor (Homo sapiens), sequence (P35367 whole entry): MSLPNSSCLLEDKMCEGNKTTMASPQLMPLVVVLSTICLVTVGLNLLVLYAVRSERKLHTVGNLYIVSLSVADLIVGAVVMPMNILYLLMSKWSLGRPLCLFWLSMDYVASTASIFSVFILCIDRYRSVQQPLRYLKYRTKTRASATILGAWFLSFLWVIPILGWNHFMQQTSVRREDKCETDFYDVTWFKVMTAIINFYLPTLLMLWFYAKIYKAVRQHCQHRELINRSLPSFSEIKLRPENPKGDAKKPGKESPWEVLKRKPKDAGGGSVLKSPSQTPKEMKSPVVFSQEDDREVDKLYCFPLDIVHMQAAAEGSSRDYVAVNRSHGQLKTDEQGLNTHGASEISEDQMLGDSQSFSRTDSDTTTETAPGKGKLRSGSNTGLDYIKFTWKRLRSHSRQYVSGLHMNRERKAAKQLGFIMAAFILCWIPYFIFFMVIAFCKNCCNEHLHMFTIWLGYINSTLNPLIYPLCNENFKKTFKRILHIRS
T2 sequence (Q9Y5N1 whole entry): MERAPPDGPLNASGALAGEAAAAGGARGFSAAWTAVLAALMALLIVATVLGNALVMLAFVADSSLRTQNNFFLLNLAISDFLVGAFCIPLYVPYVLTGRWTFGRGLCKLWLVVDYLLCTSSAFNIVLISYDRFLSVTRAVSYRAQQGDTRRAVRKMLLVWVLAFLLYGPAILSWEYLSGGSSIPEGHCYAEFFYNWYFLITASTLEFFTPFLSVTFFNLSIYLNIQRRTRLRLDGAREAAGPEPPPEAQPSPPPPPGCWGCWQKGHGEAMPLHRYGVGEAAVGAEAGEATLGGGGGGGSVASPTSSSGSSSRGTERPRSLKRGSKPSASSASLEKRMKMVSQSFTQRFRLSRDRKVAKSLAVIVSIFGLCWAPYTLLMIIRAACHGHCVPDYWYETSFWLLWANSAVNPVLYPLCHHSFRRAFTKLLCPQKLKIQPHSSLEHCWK
T1 sequence (P25021 whole entry): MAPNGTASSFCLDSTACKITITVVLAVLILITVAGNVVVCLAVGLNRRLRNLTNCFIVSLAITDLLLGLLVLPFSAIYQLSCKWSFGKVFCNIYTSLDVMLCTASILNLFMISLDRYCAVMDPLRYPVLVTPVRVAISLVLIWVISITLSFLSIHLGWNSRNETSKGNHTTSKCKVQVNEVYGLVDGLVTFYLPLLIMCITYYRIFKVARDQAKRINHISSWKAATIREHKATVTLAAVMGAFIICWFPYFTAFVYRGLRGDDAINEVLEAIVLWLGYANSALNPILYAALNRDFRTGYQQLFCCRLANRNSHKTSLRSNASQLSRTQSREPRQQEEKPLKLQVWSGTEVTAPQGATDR

Structure (SMILES) | Activity (Histamine H2 receptor [1]) [%] | pIC50 (Histamine H3 receptor [3]) | Activity [4] | inhibition [5] | Activity [6] | inhibition [7] | pEC50 (Histamine H2 receptor [2]) | other results
CC1CCCc2c(-c3ccc(Br)cc3)nc(N)nc21 (stereo not drawn) | < 50 | 5.51 | inactive | inactive | inactive | inactive | – | EC50 (Histamine H2 receptor [2]): Not Active
CCCCc1cc(-c2ccc(OC)cc2)nc(N)n1 | – | 5.35 | inactive | inactive | inactive | inactive | 5.29 | EC50 (Histamine H2 receptor [2]; read-out: pEC50 (converted)): 5250 nM
Cc1ccc(C2(O)CCN(c3nc(C)nc4ccsc34)CC2)nc1 | – | – | – | – | – | – | – | pKi (Histamine H3 receptor [8]): 8.22
CC1CCCc2c(-c3ccc(C#N)cc3)nc(N)nc21 (stereo not drawn) | < 50 | 5.26 | inactive | inactive | inactive | inactive | – | EC50 (Histamine H2 receptor [2]): Not Active
COc1ccc(-c2nc(N)nc3c2CC(C)CC3)cc1 (stereo not drawn) | 50 | 5.33 | inactive | inactive | inactive | inactive | 5.67 | –
CC1CCCc2c(-c3ccc(O)cc3)nc(N)nc21 (stereo not drawn) | – | – | – | – | – | – | – | Drug metabolism [9]: Metabolite_Detected; Drug metabolism [10]: Metabolite_Detected
CC1CCCc2c(-c3cccc(O)c3)nc(N)nc21 (stereo not drawn) | < 50 | 5.34 | inactive | inactive | inactive | inactive | – | EC50 (Histamine H2 receptor [2]): Not Active
CC1CCCc2c(-c3ccccc3)nc(N)nc21 (stereo not drawn) | 50 | 5.89 | inactive | inactive | inactive | inactive | 7.00 | –
CC1CCCc2c(-c3cccnc3)nc(N)nc21 (stereo not drawn) | < 50 | 5.17 | inactive | inactive | inactive | inactive | – | EC50 (Histamine H2 receptor [2]): Not Active
CC1CCCc2c1nc(N)nc2C1CCCCC1 (stereo not drawn) | 50 | 6.62 | inactive | inactive | inactive | inactive | 6.44 | –
C[C@H]1CNCCc2ccc(Cl)cc21 [LORCASERIN] | – | – | – | – | – | – | – | Activity (Mus musculus [11]): 40%; Activity (Mus musculus [12]): Tde; Activity (Mus musculus [13]): 0.95 g; Activity (Mus musculus [14]): 22.4%
COc1cccc(-c2nc(N)nc3c2CCCC3C)c1 (stereo not drawn) | 50 | 7.15 | inactive | inactive | inactive | inactive | 6.60 | –
c1ccc(CNc2ccnc(Nc3ccc(OCCN4CCCCC4)cc3)n2)cc1 | – | – | – | – | – | – | – | pKi (Histamine H3 receptor [8]): 8.35
Cc1ccc(-c2nc(N)nc3c2CCCC3C)cc1 (stereo not drawn) | 50 | 5.53 | inactive | inactive | inactive | inactive | 6.06 | –
CC(N)(Cc1cnc[nH]1)C(=O)O (racemic) | – | – | – | – | – | – | – | Activity (Mus musculus [15]): inactive
COc1ccc(-c2nc(N)nc3c2CCCC3)cc1 | – | 5.56 | inactive | inactive | inactive | inactive | 5.86 | EC50 (Histamine H2 receptor [2]; read-out: pEC50 (converted)): 1290 nM
CC1CCCc2c(-c3ccc(F)cc3)nc(N)nc21 (stereo not drawn) | – | 6.25 | inactive | inactive | inactive | inactive | 7.10 | –
CC1CCCc2c(-c3cccc4ccccc34)nc(N)nc21 (stereo not drawn) | < 50 | 5.57 | inactive | inactive | inactive | inactive | – | EC50 (Histamine H2 receptor [2]): Not Active
CC1CCCc2c(-c3ccc(Cl)cc3)nc(N)nc21 (stereo not drawn) | 50 | 6.05 | inactive | inactive | inactive | inactive | 7.10 | –
CC1CCCc2c(-c3ccc([N+](=O)[O-])cc3)nc(N)nc21 (stereo not drawn) | 50 | 4.91 | inactive | inactive | inactive | inactive | 5.28 | EC50 (Histamine H2 receptor [2]; read-out: pEC50 (converted)): 5370 nM
CC1CCCc2c(-c3cccc(Br)c3)nc(N)nc21 (stereo not drawn) | 50 | 7.05 | inactive | inactive | inactive | inactive | 6.08 | EC50 (Histamine H2 receptor [2]; read-out: pEC50 (converted)): 316 nM
COc1ccc(-c2nc(NC(=O)c3cc4ccccc4n3CC(=O)O)ncc2CC2CCCCC2)c(OC)c1 | – | – | – | – | – | – | – | pIC50 [16]: > 7.30
